Assay outcomes: PubChem BioAssay, Broad Institute
Only a selection was taken, and hits are over-represented in it overall.
GASC1 inh: inhibitors of GASC-1 (KDM4C) histone demethylase, primary screen, biochemical, single concentration HTS; Lysine-specific demethylase 4C (Homo sapiens), Q9H3R0; GST-KDM4C 2-372, H3K9me3 peptide, LANCE TR-FRET; inhibition, % at 12.5 µM; 0.15% of 96,000 active; AID 720574, 2013;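 active = mean replicate inhibition above about 25%, with at least 55% of replicates also reaching it, limit read from the data, passing the limit was not always enough; inconclusive = only one of those two conditions met; inactive = neither condition met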
Target sequence (Q9H3R0 2-372 limits assumed): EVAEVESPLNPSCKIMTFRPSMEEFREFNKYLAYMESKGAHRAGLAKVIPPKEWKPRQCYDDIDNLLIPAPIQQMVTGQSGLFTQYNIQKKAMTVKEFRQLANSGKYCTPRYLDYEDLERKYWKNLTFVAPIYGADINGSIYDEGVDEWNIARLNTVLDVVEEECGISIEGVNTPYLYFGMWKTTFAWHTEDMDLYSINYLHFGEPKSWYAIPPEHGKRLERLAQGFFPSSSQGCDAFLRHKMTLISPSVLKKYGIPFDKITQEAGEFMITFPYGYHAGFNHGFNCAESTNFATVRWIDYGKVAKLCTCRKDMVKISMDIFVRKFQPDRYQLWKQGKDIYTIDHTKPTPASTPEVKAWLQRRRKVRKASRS
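Material: N-terminal GST-fused human GASC-1 (KDM4C) fragment, residues 2-372. Input: 10 nM enzyme. Incubation: enzyme reaction 30 min, then detection 60 min, both room temperature. Doses: one test concentration per compound. Read-out basis: inhibition from TR-FRET ratio decrease. Detection: LANCE TR-FRET, excitation 340 nm, emissions 618 and 671 nm.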
T cruzi growth-1: T. cruzi intracellular proliferation inhibitors, primary screen, cell-based, beta-gal Tulahuen parasites, NIH3T3 host, luminescence | T. cruzi beta-gal in NIH3T3, GalScreen luminescence, 90 h | inhibition, % at 8.34 µM | 5.9% of 77,000 active;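 active = mean inhibition above about 93%, with at least 55% of replicates each passing it, limit read from the data, passing the limit was not always enough; inconclusive = only one of those two conditions holds; inactive = neither condition holds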
IDH1 mut inh: inhibitors of IDH1 R132H reductase, primary screen, biochemical, plate reader, single point; Isocitrate dehydrogenase [NADP] cytoplasmic (Homo sapiens), O75874; diaphorase/resazurin fluorescence, 60 min; inhibition, % at 10 µM; 0.18% of 70,000 active; in the data active = inhibition above about 34%; inconclusive = no clear call, values can overlap the other calls; inactive = below about 11%;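 also: 0% = DMSO and 100% = no enzyme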
Target sequence (O75874 whole entry R132H): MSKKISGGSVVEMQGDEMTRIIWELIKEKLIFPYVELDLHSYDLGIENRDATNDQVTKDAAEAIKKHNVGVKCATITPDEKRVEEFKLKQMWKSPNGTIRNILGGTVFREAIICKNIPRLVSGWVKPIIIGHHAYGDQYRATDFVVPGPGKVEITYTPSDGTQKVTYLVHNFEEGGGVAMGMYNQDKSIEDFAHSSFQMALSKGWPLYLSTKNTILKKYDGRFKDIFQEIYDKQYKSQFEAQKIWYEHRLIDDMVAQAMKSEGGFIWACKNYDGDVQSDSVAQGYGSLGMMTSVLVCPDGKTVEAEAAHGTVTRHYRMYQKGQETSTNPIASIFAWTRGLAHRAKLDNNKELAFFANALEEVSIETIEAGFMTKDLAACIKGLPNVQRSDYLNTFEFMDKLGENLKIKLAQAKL
T cruzi growth-2: T. cruzi intracellular proliferation inhibitors, confirmation, cell-based, NIH3T3 host, beta-gal parasite, luminescence, cherry-pick | AID 651739, 2012 | inhibition, % at 8.35 µM | 72% of 5,600 active | shares compounds with T cruzi growth-1 | T. cruzi beta-gal in NIH3T3, GalScreen luminescence, 90 h;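 active = mean replicate inhibition above about 95% and at least 55% of replicates individually reaching it, limit read from the data; inconclusive = only one of the two criteria is met; inactive = neither criterion is met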
T cruzi growth-3: inhibitors of intracellular T. cruzi replication, confirmation, NIH3T3 host cells, beta-gal parasites, cherry-pick, set 2. shares compounds with T cruzi growth-1. T. cruzi beta-gal in NIH3T3, GalScreen luminescence, 90 h. inhibition, % at 2.09 µM. 21% of 5,600 active;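 active = mean inhibition above about 95%, with at least 55% of replicates also reaching it, limit read from the data; inconclusive = meets just one of the two conditions; inactive = meets neither condition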;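 also: plate controls were neutral control median for no effect and positive control median for full effect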
3T3 cytotox: cytotoxicity in mouse NIH/3T3 fibroblasts, confirmation, cytotoxicity control for T. cruzi proliferation inhibitor project, cell-based, cherry-pick, single point; shares compounds with T cruzi growth-1; NIH/3T3 viability, CellTiter-Glo ATP luminescence, 90 h; cytotoxicity (signal decrease), % at 8.35 µM; 14% of 5,600 active; AID 651742, 2012;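 active = mean signal decrease across replicates above about 35% based on untreated-well scatter, with enough replicates individually passing, limit read from the data; inconclusive = no rule stated though some were filed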;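 also: 0% = median of neutral control wells and 100% = median of positive control wells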
NIH3T3 tox 2: NIH/3T3 fibroblast cytotoxicity, confirmation, cytotoxicity control, cell-based, cherry-pick, single point, set 2. NIH/3T3 viability, CellTiter-Glo ATP luminescence, 90 h. shares compounds with T cruzi growth-1. 56% of 5,600 active. inhibition, % at 24.9 µM;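 active = mean loss of cell viability signal at or above a set limit, and enough replicates individually reaching it; inconclusive = meets only the mean limit or only the replicate share; inactive = meets neither condition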;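 also: 0% = median of neutral control wells and 100% = median of positive control wells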
The depositor's hits bear a star; ? = inconclusive; . = not tested or not shown; ! = a repeat was not active.

SMILES	GASC1 inh	T cruzi growth-1	IDH1 mut inh	T cruzi growth-2	T cruzi growth-3	3T3 cytotox	NIH3T3 tox 2
CCC(=O)N(C)C[C@H]1[C@H](c2ccc(-c3cccnc3)cc2)[C@@H](CO)N1C(C)=O	0.5	54.7	.	.	.	.	.
Cc1ccc(Cl)cc1N(CC(=O)O)S(C)(=O)=O	.	.	-0.2	.	.	.	.
CC(C)NC(=O)N(C)C[C@@H]1OCCCC[C@H](C)Oc2ccc(NC(=O)Nc3ccc(C(F)(F)F)cc3)cc2C(=O)N([C@H](C)CO)C[C@@H]1C	-0.5	99.7*	1.2	99.7*	1.1	12.1	13.8
O=S(CCSc1nc2ccccc2s1)Cc1ccc(Cl)cc1 (centres undefined)	.	.	0.0	.	.	.	.
C[C@@H]1CN([C@H](C)CO)S(=O)(=O)c2ccc(C3=CCCC3)cc2O[C@H]1CN(C)Cc1cncnc1	-0.1	43.8	2.9	.	.	.	.
COc1ccccc1NC(=O)CSc1nnc(-c2ccccc2Cl)n1-c1ccccc1	.	.	0.0	.	.	.	.
COc1cccc(C#Cc2ccc([C@H]3[C@@H](CO)N(C(=O)C4CC4)[C@H]3C#N)cc2)c1	-4.2	98.0*	0.0	103.4*	113.2*	6.1	17.7
COC(=O)c1ccc(NC(=O)C(C)N(c2ccc(C)cc2)S(C)(=O)=O)cc1 (centres undefined)	.	.	-0.1	.	.	.	.
C[C@@H]1CN([C@@H](C)CO)C(=O)c2cc(NS(=O)(=O)c3ccc(F)cc3)ccc2O[C@@H]1CN(C)Cc1ccc(Cl)c(Cl)c1	-1.0	100.6*	0.0	98.6*	35.3	?	107.2*
C/C=C/c1ccccc1[C@H]1[C@@H](CO)N(C(=O)Nc2ccccc2F)[C@H]1C#N	-1.4	.	.	.	.	.	.
C[C@H](CO)N1C[C@H](C)[C@H](CN(C)C(=O)C2CC2)Oc2cc(C#Cc3ccncc3)ccc2S1(=O)=O	1.1	105.2*	-3.9	105.0*	-8.8	22.0	65.4*
O=C1c2ccccc2C(=O)N1CCc1nc2ccccc2c(=O)n1Cc1ccccc1	.	.	0.1	.	.	.	.
N#C[C@@H]1[C@@H](c2ccc(C3=CCCCC3)cc2)[C@H](CO)N1C(=O)NC1CCCC1	-1.3	.	.	.	.	.	.
Cc1c(Cl)cccc1NC(=O)CSc1nnc(-c2ccc(Cl)c(Cl)c2)n1C	.	.	0.5	.	.	.	.
c1cnc(SCCCCOc2ccc3c(c2)CCC3)nc1	.	.	-1.1	.	.	.	.
CC(C)NC(=O)N1CCCCN2[C@H](C1)[C@H](c1ccc(C#C[C@H](C)O)cc1)[C@@H]2CO	0.0	18.8	.	.	.	.	.
COc1cc(/C=c2\sc3nc4cc(C)c(C)cc4n3c2=O)c(Br)cc1OCC(=O)O	.	.	-0.7	.	.	.	.
C[C@@H]1CN([C@H](C)CO)C(=O)c2cc(/C=C/c3ccccc3)cnc2O[C@H]1CN(C)C(=O)Nc1ccccc1F	-4.4	124.3*	0.5	109.2*	104.2*	10.3	?
C[C@@H]1CN([C@H](C)CO)S(=O)(=O)c2ccc(-c3cccc(C(=O)N(C)C)c3)cc2O[C@@H]1CN(C)C(=O)Nc1ccc(F)cc1	0.0	21.8	0.2	.	.	.	.
O=C(O)COc1ccc(NC(=O)c2ccccc2-c2ccccc2C(=O)O)cc1	.	.	0.6	.	.	.	.
C[C@H]1CCCCO[C@@H](CN(C)S(=O)(=O)c2ccc(Cl)cc2)[C@@H](C)CN([C@@H](C)CO)C(=O)c2cc(NS(=O)(=O)c3ccc(F)cc3)ccc2O1	11.8	102.0*	-0.3	104.7*	110.4*	-3.6	-14.1
C/C=C/c1ccc([C@@H]2[C@H]3CN(C(=O)Nc4ccc(F)cc4)CCCCN3[C@H]2CO)cc1	-0.9	?	.	112.1*	74.4	33.0	105.7*
Cc1cc(-c2ccccc2)nc(SCC(=O)Nc2ccc(SC(F)F)cc2)n1	.	.	0.2	.	.	.	.
O=C(CSc1n[nH]c(-c2ccccc2)n1)Nc1ccc(Br)cc1	.	.	-0.3	.	.	.	.
Cn1c(SCC(=O)Nc2c(F)cc(F)cc2Br)nnc1-c1ccco1	.	.	-0.1	.	.	.	.
SMILES	GASC1 inh	T cruzi growth-1	IDH1 mut inh	T cruzi growth-2	T cruzi growth-3	3T3 cytotox	NIH3T3 tox 2
COc1cccc(C(=O)COc2ccc(NC(=O)c3ccc(Cl)c(Cl)c3)cc2)c1	.	.	-0.1	.	.	.	.
Cc1cc(C(=O)Nc2cccc3c2O[C@@H](CN(C)Cc2ccc(C(=O)Nc4ccccc4N)cc2)[C@@H](C)CN([C@@H](C)CO)C3=O)n(C)n1	-0.4	101.1*	0.5	101.7*	74.0	-3.7	28.3
CC1(C)CC(=O)C2=C(C1)N(Cc1cccnc1)C(=O)C2(NC(=O)c1ccco1)C(F)(F)F (centres undefined)	.	.	0.2	.	.	.	.
CCn1c(SCC(=O)Nc2ccccc2-c2ccccc2)nnc1-c1cccs1	.	.	0.3	.	.	.	.
Cc1ccc(S(=O)(=O)N(C)C[C@H]2Oc3cc(C#CC4CCCC4)ccc3S(=O)(=O)N([C@@H](C)CO)C[C@@H]2C)cc1	-1.5	121.2*	-0.3	97.2*	108.8*	30.2	43.5*
C[C@@H]1CN([C@@H](C)CO)C(=O)c2cccc(NC(=O)Nc3ccc4c(c3)OCO4)c2O[C@@H]1CN(C)Cc1ccc(C(=O)Nc2ccccc2N)cc1	-0.8	95.4	0.8	.	.	.	.
COc1cc(C2c3c(cc(OC)c(O)c3OC)CC(CO)C2CO[C@@H]2O[C@H](CO)[C@@H](O)[C@H](O)[C@H]2O)cc(OC)c1O (some centres undefined)	.	.	-0.9	.	.	.	.
Cc1ccccc1-c1ccc([C@H]2[C@@H](CO)N3CCCCN(C(=O)NC4CCCC4)C[C@H]23)cc1	-0.2	115.1*	.	107.8*	99.2*	19.9	105.8*
CCn1c(SCC(=O)Nc2ccc(Br)cc2Cl)nnc1-c1cccc([N+](=O)[O-])c1	.	.	-0.3	.	.	.	.
COc1ccccc1-c1ccc([C@H]2[C@@H](C#N)N(C(=O)C3CC3)[C@H]2CO)cc1	0.9	98.9*	.	88.3	48.9	2.3	21.0
C[C@H](CO)N1C[C@H](C)[C@H](CN(C)Cc2ccc(C(=O)Nc3ccccc3N)cc2)Oc2c(NC(=O)C3CCOCC3)cccc2C1=O	4.9	86.0	-0.4	.	.	.	.
COc1ccc(Cl)cc1N=C1NC(=O)CC(C(=O)Nc2ccccc2)S1 (centres undefined)	.	.	0.4	.	.	.	.
C[C@H]1CCCCO[C@@H](CN(C)C(=O)Nc2ccc(F)cc2)[C@@H](C)CN([C@@H](C)CO)C(=O)c2cc(NC(=O)Nc3ccc(C(F)(F)F)cc3)ccc2O1	-0.6	101.5*	0.6	102.5*	111.3*	7.1	14.0
CCN(CC(=O)Nc1ccc(F)c(Cl)c1)S(=O)(=O)c1ccc2ccccc2c1	.	.	-0.2	.	.	.	.
COc1ccccc1NC(=O)CSc1nc(Nc2ccccc2)nc(Nc2ccccc2)n1	.	.	0.2	.	.	.	.
CCC(=O)N1CCCCN2[C@H](CO)[C@H](c3ccc(C#Cc4cccnc4)cc3)[C@H]2C1	-1.3	101.3*	.	100.1*	39.5	3.6	-11.0
